PubChem BioAssay
Calls of active or inactive are those of the source.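 Rule for the calls, unless noted: active = a full or partial loss of lipid-probe fluorescence in the fish gall bladder, intestine or both, judged by eye; inactive = no fluorescence loss, or compound toxic to the fish.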

How the values were obtained:
[1] = inhibitors of TNFa-induced NFkB p65 translocation, primary screen, imaging, HUVEC, MLSMR starter and 10KST1 sets (AID 438;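 active = inhibition above 20% together with a positive visual image hit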;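 note: compound added about 3h40 before a 20 min TNFalpha stimulation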;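 for inhibition: signal is the nuclear over cytoplasmic p65 intensity ratio per well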); details: HUVEC TNFa-induced p65 nuclear translocation; cell count: measured here: nuclei count (cytotoxicity indicator), at 2.08 µM; inhibition: at 2 µM, stronger effect = higher value, 0% TNFa-plus-vehicle, 100% no-TNFa wells
[2] = inhibitors of E-selectin induction by TNFa, primary screen, imaging, HUVEC, immunofluorescence, MLSMR starter and 10KST1 sets (AID 487;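 active = visually confirmed hit in the image check and inhibition above 20%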;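 for inhibition: signal is fraction of cell area covered by stained E-selectin grains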;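 for nuclei count: 100% = median nuclei count of all wells on the same plate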); details: HUVEC TNFalpha-induced E-selectin immunofluorescence imaging, at 2 µM; inhibition: stronger effect = higher value; nuclei count: measured here: cell number, toxicity
[3] = DUSP6 inhibitors restoring Erk phosphorylation by chemical complementation, primary imaging in DUSP6-transfected HeLa (AID 609;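 active = compounds giving at least 50% inhibition in the cell-based MKP-3 phosphatase rescue imaging test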;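 for inhibition: phospho-Erk level distribution per well compared with pooled transfected vehicle control wells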); details: HeLa MKP-3 transfected, phospho-Erk imaging KS statistic, at 10 µM, cells stimulated with TPA for 15 min
[4] = target: Dual specificity protein phosphatase 6 (Homo sapiens) (UniProt Q16828); test: as above; details: HeLa MKP-3 transfected, phospho-Erk imaging KS statistic; at 10 µM; stronger effect = higher value; cells stimulated with TPA for 15 min
Sequence of Dual specificity protein phosphatase 6 (Homo sapiens) (Q16828 whole entry, looked up): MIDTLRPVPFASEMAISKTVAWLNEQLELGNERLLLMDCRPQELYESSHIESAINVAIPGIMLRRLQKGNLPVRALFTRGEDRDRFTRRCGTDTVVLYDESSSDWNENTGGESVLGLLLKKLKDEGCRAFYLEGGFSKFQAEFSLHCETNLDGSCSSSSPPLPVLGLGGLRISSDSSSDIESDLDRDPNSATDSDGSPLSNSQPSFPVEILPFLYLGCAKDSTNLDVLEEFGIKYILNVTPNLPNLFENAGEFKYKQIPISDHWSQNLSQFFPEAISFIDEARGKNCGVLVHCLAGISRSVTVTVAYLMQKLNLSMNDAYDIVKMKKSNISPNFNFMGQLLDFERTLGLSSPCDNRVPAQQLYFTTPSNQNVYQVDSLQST

[5] = target: Voltage-gated potassium channel subunit beta-2 (Rattus norvegicus) (UniProt P62483); test: KvBeta enzyme negative modulators, primary screen, biochemical, NADPH fluorescence (AID 622;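 active = fluorescence slope higher than the sample average by over 3 SD, cut at about -0.22 in these data, passing the limit was not always enough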;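 note: slope of raw intensity against log time taken from 70 to 1610 s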); details: recombinant KvBeta, 4-cyanobenzaldehyde reduction, at 10 µM, stronger effect = higher value
Sequence of Voltage-gated potassium channel subunit beta-2 (Rattus norvegicus) (P62483 whole entry, looked up): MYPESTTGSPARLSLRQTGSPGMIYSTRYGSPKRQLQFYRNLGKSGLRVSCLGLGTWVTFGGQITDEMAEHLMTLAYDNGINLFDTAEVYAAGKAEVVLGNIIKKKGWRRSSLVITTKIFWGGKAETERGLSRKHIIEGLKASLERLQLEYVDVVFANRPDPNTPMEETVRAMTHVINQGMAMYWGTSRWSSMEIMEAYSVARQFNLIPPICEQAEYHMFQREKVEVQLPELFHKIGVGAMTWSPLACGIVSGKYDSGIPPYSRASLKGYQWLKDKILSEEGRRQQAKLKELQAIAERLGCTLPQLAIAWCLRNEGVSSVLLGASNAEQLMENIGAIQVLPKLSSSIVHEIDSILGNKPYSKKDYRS

[6] = target: Voltage-gated potassium channel subunit beta-2 (Rattus norvegicus) (UniProt P62483); test: KvBeta positive modulators, primary screen, biochemical, NADPH fluorescence (AID 623;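 active = NADPH fluorescence slope more negative than the mean of all samples by about 3 SD, 99.7% confidence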;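 note: fluorescence intensity change per second fitted from 20 to 320 s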); details: Recombinant KvBeta, NADPH fluorescence decrease slope, 10 min; at 10 µM; stronger effect = lower value
[7] = target: Alpha-2C adrenergic receptor (Homo sapiens) (UniProt P18825); test: modulators of alpha2C/GIRK thallium flux, primary screen, cell-based, HEK293 alpha2C/GIRK1/2 (AID 624;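 active = fluorescence slope after compound addition differing from the mean of all screened samples at 99.7% confidence, in either direction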;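 note: slope of fluorescence ratio to pre-addition baseline per second over 15 to 24 s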); details: thallium flux BTC fluorescence, at 10 µM, actives lie on both sides
Sequence of Alpha-2C adrenergic receptor (Homo sapiens) (P18825 whole entry, looked up): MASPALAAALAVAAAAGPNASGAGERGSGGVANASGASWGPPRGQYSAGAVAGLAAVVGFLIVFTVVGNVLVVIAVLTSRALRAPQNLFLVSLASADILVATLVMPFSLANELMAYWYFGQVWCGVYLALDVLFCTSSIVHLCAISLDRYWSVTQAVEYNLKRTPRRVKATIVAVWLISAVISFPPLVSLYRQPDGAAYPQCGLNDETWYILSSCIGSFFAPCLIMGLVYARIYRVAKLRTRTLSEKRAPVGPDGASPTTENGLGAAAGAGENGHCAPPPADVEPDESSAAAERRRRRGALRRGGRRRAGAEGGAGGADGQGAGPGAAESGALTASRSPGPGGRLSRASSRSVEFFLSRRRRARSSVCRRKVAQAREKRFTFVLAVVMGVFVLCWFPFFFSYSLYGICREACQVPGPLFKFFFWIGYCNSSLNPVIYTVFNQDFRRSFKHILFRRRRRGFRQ

[8] = inhibitors of larval lipid processing in zebrafish, primary screen, whole organism, PED6 fluorescence, gall bladder and intestine (AID 686); details: Zebrafish larvae PED6 lipid processing, fluorescence scoring; screened at 20 µM (by protocol);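 note: larvae 5 to 7 days old with five fish per well; signal comes from phospholipase A2 cleavage of quenched PED6 carried via bile; overnight exposure to compound and PED6 before scoring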
Summary of the method: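 Doses: 20 µM single dose. Test system: live zebrafish larvae aged 5-7 days, whole organism. Quantity: five larvae per well. Measured by: By-eye fluorescence microscopy. Reagent: ingested quenched lipid PED6 at 100 nM. Read-out: visual per-well fluorescence inhibition score. Times: overnight exposure of larvae to compound plus PED6.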

[9] = inhibitors of Chlamydomonas gravitaxis, primary screen, whole organism, Chlamydomonas reinhardtii, WT vs cilia-less mutant, absorbance, 96-well (AID 463189;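 active = inhibition at or above 50% relative to wild type and mutant plate controls; inactive = inhibition below 50%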;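 note: 0% = wild type cc124 cells in DMSO and 100% = ciliumless bld1 mutant cells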); details: OD600 absorbance, 2 days, at 10 µM, stronger effect = higher value
[10] = measured here: cell density z-score
[11] = measured here: nuclear c-Myc green intensity z-score
[12] = measured here: nuclear pErk red intensity z-score, stronger effect = higher value

Row | SMILES | cell count [1] | inhibition [1] | inhibition [2] | nuclei count [2] [%] | z-score [3, 10] | z-score [3, 11] | z-score [3, 12] | inhibition [4] | fluorescence slope [5] | NADPH fluorescence slope [6] | slope [7] | outcome [8] | inhibition [9]
1 | Cn1ncc2nnn(-c3ccccc3)c(=O)c21 | 492 | -0.2% (inactive) | -10.3% (inactive) | 107 | -0.32 | 1.71 | -1.2 | -1.12% (inactive) | -0.497 (inactive) | -0.000269 (inactive) | 0.00475 (inactive) | inactive | -10.6% (inactive)
2 | C=CCOc1nc2c(c(=O)n(C)c(=O)n2C)n1Cc1ccc(Cl)cc1 | 659 | 7.6% (inactive) | -11.6% (inactive) | 137 | -0.719 | 0.0983 | 0.628 | 27.5% (inactive) | -0.516 (inactive) | -0.000102 (inactive) | 0.00536 (inactive) | inactive | 4.31% (inactive)
3 | ClC(Br)=C(n1cnc2ccccc21)n1cnc2ccccc21 | 536 | -11% (inactive) | -108% (inactive) | 155 | 1.2 | -0.506 | -1.02 | 16.1% (inactive) | -0.523 (inactive) | -3.7e-05 (inactive) | 0.00536 (inactive) | inactive | 30.5% (inactive)
4 | CCOC(=O)c1sc(-n2[nH]c(C)cc2=O)nc1C | 452 | -2.2% (inactive) | -23% (inactive) | 170 | 1.1 | -0.753 | 0.507 | -10.1% (inactive) | -0.398 (inactive) | -7e-05 (inactive) | 0.00502 (inactive) | inactive | -4.12% (inactive)
5 | Cn1ncc(N=Cc2ccccc2)c1C(N)=O | 599 | 2.9% (inactive) | -32.8% (inactive) | 138 | -2.18 | 0.507 | 1.65 | 18.6% (inactive) | -0.54 (inactive) | -8.2e-05 (inactive) | 0.00589 (inactive) | inactive | -3.53% (inactive)
6 | CC(C)Cn1cnc2c(c1=O)c1nc3ccccc3nc1n2Cc1ccc2c(c1)OCO2 | 361 | -3.7% (inactive) | -15.2% (inactive) | 149 | 0.279 | -0.729 | -0.248 | 9.42% (inactive) | -0.393 (inactive) | -0.000121 (inactive) | 0.00801 (inactive) | inactive | 1.23% (inactive)
7 | CCOP(=O)(c1ccccc1)c1nc(-c2ccccc2C)oc1N1CCCCC1 (stereo not drawn) | 603 | -2.4% (inactive) | -34% (inactive) | 167 | -0.907 | 0.675 | 1.07 | 13.2% (inactive) | -0.49 (inactive) | -0.000125 (inactive) | 0.00422 (inactive) | inactive | 56.6% (active)
8 | Cc1c(OCc2ccccc2)c(=O)ccn1Cc1ccccc1 | 560 | -7.9% (inactive) | -27.8% (inactive) | 226 | 0.907 | -0.745 | -0.326 | -2.91% (inactive) | -0.379 (inactive) | -2.4e-05 (inactive) | 0.00471 (inactive) | inactive | -5.81% (inactive)
9 | O=C1c2ccccc2S(=O)(=O)N1CC(O)COc1ccc(Cl)cc1 (stereo not drawn) | 354 | -14.1% (inactive) | -291% (inactive) | 97 | 0.633 | 0.437 | -1.99 | 1.75% (inactive) | -0.439 (inactive) | -8.9e-06 (inactive) | 0.00476 (inactive) | inactive | 1.18% (inactive)
10 | CC1(C)Cc2c(C#N)c(SCC(=O)c3ccccc3)nc(N3CCCC3)c2CO1 | 520 | -6.5% (inactive) | 15.1% (inactive) | 115 | 1.33 | -0.926 | -0.674 | 9.82% (inactive) | -0.395 (inactive) | 8.2e-06 (inactive) | 0.00654 (inactive) | inactive | 46.4% (inactive)
11 | Cc1cc(C)nc(N(C#N)S(=O)(=O)c2ccccc2Cl)n1 | 352 | -11.5% (inactive) | -228% (inactive) | 115 | -0.515 | -1.54 | -0.959 | -2.07% (inactive) | -0.406 (inactive) | -3.7e-06 (inactive) | 0.0071 (inactive) | inactive | -0.932% (inactive)
12 | Cc1cc(C)c2nc(SCCC#N)nc(C)c2c1 | 635 | -4.4% (inactive) | 9.3% (inactive) | 157 | 0.288 | -0.415 | 1 | -2.91% (inactive) | -0.508 (inactive) | -6.6e-05 (inactive) | 0.00476 (inactive) | inactive | 4.11% (inactive)
13 | CCN1CC2=C(OC(N)=C(C#N)C2c2ccccc2)/C(=C\c2ccccc2)C1 (stereo not drawn) | 489 | -6.9% (inactive) | -190% (inactive) | 174 | 0.232 | -0.856 | 0.432 | 9.61% (inactive) | -0.332 (inactive) | -1.3e-05 (inactive) | 0.00402 (inactive) | active; no signal in intestine only | 14.6% (inactive)
14 | CC1=C(C(=O)Nc2ccccc2)C(c2ccncc2)C(C#N)=C(SCC(=O)NC(C)C)N1 (stereo not drawn) | 532 | -8.3% (inactive) | -82.1% (inactive) | 162 | -0.265 | 0.666 | 0.309 | -1.12% (inactive) | -0.309 (inactive) | 3.2e-06 (inactive) | 0.00489 (inactive) | inactive | 5.12% (inactive)
15 | COc1cccc(Cn2c(NCC(C)C)nc3c2c(=O)n(C)c(=O)n3C)c1 | 341 | 3.2% (inactive) | -77.7% (inactive) | 127 | -0.509 | 0.441 | 1.11 | -0.624% (inactive) | -0.385 (inactive) | 4.1e-05 (inactive) | 0.00489 (inactive) | inactive | -12.8% (inactive)
16 | CCCCNC(=O)N1CCOCCOCCN(C(=O)NCCCC)CCOCC1 | 524 | -14.1% (inactive) | -164% (inactive) | 138 | 2.57 | -1.63 | -0.914 | 31.7% (inactive) | -0.55 (inactive) | -2.2e-05 (inactive) | 0.0049 (inactive) | inactive | 9.99% (inactive)
17 | COc1ccccc1N1CCN(C2CCN(C(=O)c3cccs3)CC2)CC1 | 390 | -7.8% (inactive) | -197% (inactive) | 173 | -0.252 | 0.0653 | 1.15 | -5.89% (inactive) | -0.397 (inactive) | -3e-05 (inactive) | 0.00342 (inactive) | inactive | 22.3% (inactive)
18 | Cc1cc(=O)oc(C)c1C(=O)NCCN1CCOCC1 | 476 | -0.5% (inactive) | -10.6% (inactive) | 92.4 | -0.82 | 0.575 | 1.34 | -1.75% (inactive) | -0.491 (inactive) | -1.8e-05 (inactive) | 0.00592 (inactive) | inactive | 21.9% (inactive)
19 | O=C(Nn1cnnc1)C(c1ccccc1)c1ccccc1 | 338 | -3.7% (inactive) | -164% (inactive) | 159 | 1.4 | 0.734 | 1.08 | 1.75% (inactive) | -0.417 (inactive) | -7.3e-05 (inactive) | 0.00619 (inactive) | inactive | 17.9% (inactive)
20 | O=C(O)C1CC=CCC1C(=O)N1CCN(c2nc(-c3ccccc3)c3ccccc3n2)CC1 (stereo not drawn) | 373 | -16.9% (inactive) | -48.5% (inactive) | 165 | -1.19 | 1.08 | 0.0489 | -5.26% (inactive) | -0.305 (inactive) | -7.9e-05 (inactive) | 0.00497 (inactive) | inactive | 28.5% (inactive)
21 | CCSc1nnc(N(CCC#N)CCC#N)s1 | 364 | -4.7% (inactive) | -60.2% (inactive) | 114 | -0.814 | 0.606 | -1.64 | 5.57% (inactive) | -0.474 (inactive) | -5.4e-06 (inactive) | 0.00528 (inactive) | inactive | -11.4% (inactive)
22 | CC1(C)Cc2c(C#N)c(NCC3CCCO3)nc(-c3ccco3)c2CO1 (stereo not drawn) | 508 | -1.3% (inactive) | -83% (inactive) | 123 | -1.04 | 1.4 | -1.27 | 11.9% (inactive) | -0.337 (inactive) | 1e-05 (inactive) | 0.00551 (inactive) | inactive | 1.27% (inactive)
23 | COc1cc(C2CC(C(F)(F)F)n3ncc(C(=O)O)c3N2)cc(OC)c1OC (stereo not drawn) | 515 | -6.9% (inactive) | 18.3% (inactive) | 119 | -0.754 | 0.674 | 1.11 | -2.07% (inactive) | -0.517 (inactive) | -9.9e-05 (inactive) | 0.0046 (inactive) | inactive | -0.326% (inactive)
24 | COc1ccc(CCNc2nc3c(c(=O)n(C)c(=O)n3C)n2C)cc1OC | 604 | -9.9% (inactive) | -63.1% (inactive) | 146 | 1.46 | -0.0832 | 0.95 | -4.27% (inactive) | -0.425 (inactive) | -6e-05 (inactive) | 0.00693 (inactive) | inactive | -4.62% (inactive)
25 | CCNC(=O)Nn1c(C)nnc1C | 604 | 5% (inactive) | 15.6% (inactive) | 129 | -0.49 | 0.191 | -0.43 | -8.27% (inactive) | -0.469 (inactive) | -0.000298 (inactive) | 0.00578 (inactive) | inactive | 7.13% (inactive)
26 | Clc1ccccc1CSc1nnc(-c2ccco2)c(-c2ccco2)n1 | 554 | -6.9% (inactive) | -21.1% (inactive) | 157 | -1.8 | 0.808 | 0.169 | -10.5% (inactive) | -0.407 (inactive) | -1.8e-05 (inactive) | 0.00446 (inactive) | inactive | 19.9% (inactive)
